Experimental data published in ChEMBL document CHEMBL1121826, “Relation of conformation to antitumor activity of platinum(II) complexes of 1,2-cyclohexanediamine and 2-(aminomethyl)cyclohexylamine isomers against leukemia P388” (J Med Chem, 1981).
Several values for one entry are separate records, joined by “and”; a condition that tells them apart may be missing. Identical values can stand only once.

Experiments:
[1] = Therapeutic index was determined against leukemia P388 cells in mice; type: cell-based; conditions: mouse
In short: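 CDF1 mice implanted ip with 10^6 P388 cells on day 0 and dosed ip on days 1 and 5 (saline, or saline plus Tween 80 suspension if insoluble); 6 treated and 10 control mice. % T/C from median survival. TI is optimal dose divided by MED (lowest dose giving % T/C above 120), per the NCI platinum analogue protocol.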

[2] = tested on: P388; assay: Antitumor activity against leukemia P388 in CDF1 mice; type: functional, cell-based; conditions: Mus musculus
In short: (§1)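 CDF1 [(BALB/c × DBA/2)F1] mice given 10^6 P388 cells ip on day 0; treatment ip on days 1 and 5; insoluble complexes suspended in physiological saline with a few drops of Tween 80. Groups of 6 treated and 10 control mice. Median survival of treated (T) and control (C) groups calculated; activity expressed as % T/C.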

[3] = tested on: P388; assay: Toxic dose against leukemia P388 in CDF1 mice; type: functional, cell-based; conditions: Mus musculus; in short: as §1
[4] = tested on: P388; assay: Optimal dose against leukemia P388 in CDF1 mice; type: functional, cell-based; conditions: Mus musculus; in short: as §1
[5] = tested on: P388; assay: Minimum effective dose (MED) against leukemia P388 in CDF1 mice; type: functional, cell-based; conditions: Mus musculus
In short: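 P388 model in CDF1 mice: 10^6 cells ip on day 0, ip dosing on days 1 and 5; 6 treated and 10 control mice per group. Median survival days give % T/C. MED is the lowest dose at which % T/C exceeded 120.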

For “0-Hexyl-1,3-diamine-platinum 2,2-dichloride [listing 1 of 2 here]”, which TI [1] is on record?
The TI was 4.

For “0-Hexyl-1,3-diamine-platinum 2,2-dichloride [listing 2 of 2 here]”, which T/C [2] is on record?
The T/C was 206% and 127%.

And the Toxic dose [3]?
Its Toxic dose is 12.5 mg/kg.

And the Optimal dose [4]?
Its Optimal dose is 6.25 mg/kg.

And the MED [5]?
Its MED is 1.56 mg/kg.

For CISPLATIN [listing 1 of 2 here], which TI [1] is on record?
Its TI is 4.

What does the source list for CISPLATIN [listing 2 of 2 here]?
T/C [2]: 230% (2×) and 134% (2×); Toxic dose [3]: 12.5 mg/kg; Optimal dose [4]: 3.12 mg/kg; MED [5]: 0.78 mg/kg

Which TI [1] does the source give for “amcha (cis-d)-2-(aminomethyl)cyclohexylamine platinum (II) complex [listing 1 of 5 here]” here?
Its TI is “>= 16”.

Which TI [1] does the source give for “amcha (cis-d)-2-(aminomethyl)cyclohexylamine platinum (II) complex [listing 2 of 5 here]” here?
The TI was 32.

Which TI [1] does the source give for “amcha (cis-d)-2-(aminomethyl)cyclohexylamine platinum (II) complex [listing 3 of 5 here]” here?
Its TI is “>= 4”.

For “amcha (cis-d)-2-(aminomethyl)cyclohexylamine platinum (II) complex [listing 4 of 5 here]”, which TI [1] is on record?
The TI was 16.

For “amcha (cis-d)-2-(aminomethyl)cyclohexylamine platinum (II) complex [listing 5 of 5 here]”, which T/C [2] is on record?
The T/C was 160% [middle of 8 runs].

And the MED [5]?
Its MED is less than 0.39 mg/kg.

With “amcha (cis-l)-2-(aminomethyl)cyclohexylamine platinum (II) complex [listing 1 of 6 here]” as the substance, how does the TI [1] read?
The TI was “>= 32”.

For “amcha (cis-l)-2-(aminomethyl)cyclohexylamine platinum (II) complex [listing 2 of 6 here]”, which TI [1] is on record?
Its TI is 32.

Which TI [1] does the source give for “amcha (cis-l)-2-(aminomethyl)cyclohexylamine platinum (II) complex [listing 3 of 6 here]” here?
The TI was greater than 16.

For “amcha (cis-l)-2-(aminomethyl)cyclohexylamine platinum (II) complex [listing 4 of 6 here]”, which TI [1] is on record?
The TI was greater than 8.

With “amcha (cis-l)-2-(aminomethyl)cyclohexylamine platinum (II) complex [listing 5 of 6 here]” as the substance, how does the TI [1] read?
Its TI is 8.

Which T/C [2] does the source give for “amcha (cis-l)-2-(aminomethyl)cyclohexylamine platinum (II) complex [listing 6 of 6 here]” here?
The T/C was 148% [middle of 11 runs].

What about the MED [5] of the same substance?
The MED was < 0.78 mg kg-1 (3×) and < 1.56 mg kg-1 and 0.78 mg kg-1.

Which TI [1] does the source give for “amcha (trans-d)-2-(aminomethyl)cyclohexylamine platinum (II) complex [listing 1 of 5 here]” here?
The TI was 16.

For “amcha (trans-d)-2-(aminomethyl)cyclohexylamine platinum (II) complex [listing 2 of 5 here]”, which TI [1] is on record?
The TI was 64.

Which TI [1] does the source give for “amcha (trans-d)-2-(aminomethyl)cyclohexylamine platinum (II) complex [listing 3 of 5 here]” here?
Its TI is “>= 64”.

For “amcha (trans-d)-2-(aminomethyl)cyclohexylamine platinum (II) complex [listing 4 of 5 here]”, which TI [1] is on record?
Its TI is “>= 16”.

What does the source list for “amcha (trans-d)-2-(aminomethyl)cyclohexylamine platinum (II) complex [listing 5 of 5 here]”?
T/C [2]: 160% [middle of 8 runs]; Toxic dose [3]: 100 mg kg-1 and > 100 mg kg-1 (2×) and > 200 mg kg-1; MED [5]: < 0.78 mg/kg

With “amcha (trans-l)-2-(aminomethyl)cyclohexylamine platinum (II) complex [listing 1 of 4 here]” as the substance, how does the TI [1] read?
Its TI is 4.

Which TI [1] does the source give for “amcha (trans-l)-2-(aminomethyl)cyclohexylamine platinum (II) complex [listing 2 of 4 here]” here?
The TI was 16.

With “amcha (trans-l)-2-(aminomethyl)cyclohexylamine platinum (II) complex [listing 3 of 4 here]” as the substance, how does the TI [1] read?
The TI was “>= 16”.

What does the source list for “amcha (trans-l)-2-(aminomethyl)cyclohexylamine platinum (II) complex [listing 4 of 4 here]”?
T/C [2]: 158% [middle of 10 runs]; Optimal dose [4]: 12.5 mg kg-1 (3×) and 25 mg kg-1 and > 25 mg kg-1

With “dach (cis)-1,2-cyclohexanediamine platinum (II) complex [listing 1 of 4 here]” as the substance, how does the TI [1] read?
Its TI is “>= 8”.

With “dach (cis)-1,2-cyclohexanediamine platinum (II) complex [listing 2 of 4 here]” as the substance, how does the TI [1] read?
Its TI is 4.

For “dach (cis)-1,2-cyclohexanediamine platinum (II) complex [listing 3 of 4 here]”, which TI [1] is on record?
Its TI is 16.

What does the source list for “dach (cis)-1,2-cyclohexanediamine platinum (II) complex [listing 4 of 4 here]”?
T/C [2]: 144% [middle of 10 runs]; Optimal dose [4]: 25 mg kg-1 (4×) and 12.5 mg kg-1

For “dach (trans-d)-1,2-cyclohexanediamine platinum (II) complex [listing 1 of 5 here]”, which TI [1] is on record?
Its TI is 8.

Which TI [1] does the source give for “dach (trans-d)-1,2-cyclohexanediamine platinum (II) complex [listing 2 of 5 here]” here?
The TI was 16.

For “dach (trans-d)-1,2-cyclohexanediamine platinum (II) complex [listing 3 of 5 here]”, which TI [1] is on record?
Its TI is 13.

Which TI [1] does the source give for “dach (trans-d)-1,2-cyclohexanediamine platinum (II) complex [listing 4 of 5 here]” here?
Its TI is “>= 8”.

Which T/C [2] does the source give for “dach (trans-d)-1,2-cyclohexanediamine platinum (II) complex [listing 5 of 5 here]” here?
Its T/C is 151% [middle of 12 runs].

For “dach (trans-l)1,2-cyclohexanediamine platinum (II) complex [listing 1 of 2 here]”, which TI [1] is on record?
The TI was “>= 4”.

For “dach (trans-l)1,2-cyclohexanediamine platinum (II) complex [listing 2 of 2 here]”, which Toxic dose [3] is on record?
The Toxic dose was 25 mg/kg.

And the Optimal dose [4]?
The Optimal dose was 6.25 mg/kg.

And the MED [5]?
The MED was less than 1.56 mg/kg.

Which TI [1] does the source give for “dach (trans-l)-1,2-cyclohexanediamine platinum (II) complex [listing 1 of 4 here]” here?
The TI was “>= 16”.

Which TI [1] does the source give for “dach (trans-l)-1,2-cyclohexanediamine platinum (II) complex [listing 2 of 4 here]” here?
The TI was 8.

Which TI [1] does the source give for “dach (trans-l)-1,2-cyclohexanediamine platinum (II) complex [listing 3 of 4 here]” here?
Its TI is 4.

With “dach (trans-l)-1,2-cyclohexanediamine platinum (II) complex [listing 4 of 4 here]” as the substance, how does the T/C [2] read?
The T/C was 182% [middle of 10 runs].
